{
  "source": "ChEMBL document CHEMBL4765243",
  "about": "“Discovery of Novel Bromophenol-Thiosemicarbazone Hybrids as Potent Selective Inhibitors of Poly(ADP-ribose) Polymerase-1 (PARP-1) for Use in Cancer” (J Med Chem, 2019)",
  "key": {"[1]": {"test": "Cytotoxicity against human HL7702 cells assessed as cell growth inhibition at 20 uM incubated for 48 hrs by MTT assay relative to control", "assay_type": "cell-based", "conditions": "HL7702 (L02) cells"}, "[2]": {"test_system": "L02", "test": "Cytotoxicity against human HL7702 cells assessed as cell growth inhibition incubated for 48 hrs by MTT assay", "assay_type": "cell-based", "conditions": "L02, 48 h", "method_in_brief": "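Cells seeded in 96-well plates and exposed to compounds for 48 h; viability read by MTT. Each experiment repeated three times. SK-OV-3 grown in McCOY's 5A, Bel-7402 and HL-7702 in RPMI-1640, HepG2 in DMEM, Caco-2 in MEM.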"}, "[3]": {"molecular_target": "T1, Poly [ADP-ribose] polymerase 1 (Homo sapiens, UniProt P09874)", "T1 sequence (P09874 whole entry)": "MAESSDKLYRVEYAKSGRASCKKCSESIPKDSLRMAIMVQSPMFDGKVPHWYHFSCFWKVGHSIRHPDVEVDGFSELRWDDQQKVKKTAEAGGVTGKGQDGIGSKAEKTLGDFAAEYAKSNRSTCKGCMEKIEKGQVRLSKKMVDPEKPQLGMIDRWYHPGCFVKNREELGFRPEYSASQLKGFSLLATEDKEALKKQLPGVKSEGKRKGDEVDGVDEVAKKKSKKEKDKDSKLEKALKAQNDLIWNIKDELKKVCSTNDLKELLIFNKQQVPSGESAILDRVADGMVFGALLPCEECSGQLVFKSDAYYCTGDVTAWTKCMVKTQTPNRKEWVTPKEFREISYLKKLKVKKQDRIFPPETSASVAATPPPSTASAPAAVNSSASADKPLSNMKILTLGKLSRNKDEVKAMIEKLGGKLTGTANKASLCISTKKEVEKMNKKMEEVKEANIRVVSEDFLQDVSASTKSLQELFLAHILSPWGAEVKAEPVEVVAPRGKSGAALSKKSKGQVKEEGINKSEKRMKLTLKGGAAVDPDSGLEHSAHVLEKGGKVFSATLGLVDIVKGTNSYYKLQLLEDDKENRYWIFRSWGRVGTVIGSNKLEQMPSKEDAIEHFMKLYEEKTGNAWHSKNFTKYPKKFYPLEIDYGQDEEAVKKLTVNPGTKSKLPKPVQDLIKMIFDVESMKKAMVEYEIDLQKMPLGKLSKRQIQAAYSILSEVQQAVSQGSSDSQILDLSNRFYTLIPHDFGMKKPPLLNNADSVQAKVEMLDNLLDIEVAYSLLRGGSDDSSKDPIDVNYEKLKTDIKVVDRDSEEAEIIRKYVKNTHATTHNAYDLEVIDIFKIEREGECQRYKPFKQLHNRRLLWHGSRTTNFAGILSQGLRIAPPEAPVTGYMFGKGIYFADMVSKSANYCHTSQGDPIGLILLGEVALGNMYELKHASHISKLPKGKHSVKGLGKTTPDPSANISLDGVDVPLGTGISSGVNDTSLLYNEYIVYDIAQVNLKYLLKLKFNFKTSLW", "test": "Inhibition of PARP-1 in human SKOV3 cells assessed as decrease in MCM2 protein expression level at 2.5 to 10 uM incubated for 48 hrs by western blot analysis", "assay_type": "cell-based", "conditions": "SK-OV-3, dose 2.5-10 µM", "method_in_brief": "(§1)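 SK-OV-3 cells were grown in McCOY's 5A, seeded in 6-well plates and treated for 48 h. Lysate proteins were separated by 8-15 % SDS-PAGE and transferred to PVDF membranes. Membranes were blocked in 5 % nonfat milk, probed with primary antibody overnight at 4 °C and with HRP secondary antibody for 1 h at room temperature, then detected by enhanced chemiluminescence. Images are representative of 3 independent experiments.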"}, "[4]": {"molecular_target": "T1, Poly [ADP-ribose] polymerase 1", "test": "Inhibition of PARP-1 in human SKOV3 cells assessed as decrease in MCM3 protein expression level at 2.5 to 10 uM incubated for 48 hrs by western blot analysis", "assay_type": "cell-based", "conditions": "SK-OV-3, dose 2.5-10 µM", "method_in_brief": "as §1"}, "[5]": {"molecular_target": "T1, Poly [ADP-ribose] polymerase 1", "test": "Inhibition of PARP-1 in human SKOV3 cells assessed as decrease in MCM7 protein expression level at 2.5 to 10 uM incubated for 48 hrs by western blot analysis", "assay_type": "cell-based", "conditions": "SK-OV-3, dose 2.5-10 µM", "method_in_brief": "as §1"}, "[6]": {"molecular_target": "T1, Poly [ADP-ribose] polymerase 1", "test": "Inhibition of PARP-1 in human SKOV3 cells assessed as increase in gammaH2AX expression level at 2.5 to 10 uM incubated for incubated for 48 hrs by western blot analysis", "assay_type": "cell-based", "conditions": "SK-OV-3, dose 2.5-10 µM", "method_in_brief": "as §1"}, "[7]": {"test_system": "SK-OV-3", "test": "Induction of apoptosis in human SKOV3 cells assessed as increase in Bax expression at 2.5 to 10 uM incubated for 48 hrs by western blot analysis", "assay_type": "functional, cell-based", "conditions": "dose 2.5-10 µM"}, "[8]": {"test_system": "SK-OV-3", "test": "Induction of cell cycle arrest in human SKOV3 cells assessed as accumulation at G2/M phase incubated for 48 hrs by propidium iodide staining based flow cytometry analysis", "assay_type": "functional", "method_in_brief": "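SK-OV-3 cells in 6-well plates incubated 24 h, then treated 48 h. Cells harvested, fixed, stained with propidium iodide and analysed by flow cytometry.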"}, "[9]": {"test_system": "SK-OV-3", "test": "Induction of cell cycle arrest in human SKOV3 cells assessed as reduction in cyclin B1 expression at 2.5 to 10 uM incubated for 48 hrs by western blot analysis", "assay_type": "functional, cell-based", "conditions": "dose 2.5-10 µM"}, "[10]": {"test_system": "SK-OV-3", "test": "Induction of ROS generation in human SKOV3 cells assessed as fold increase in ROS level at 2.5 uM incubated for 48 hrs by DCFH-DA staining based flow cytometry relative to control", "assay_type": "functional"}, "[11]": {"test_system": "SK-OV-3", "test": "Induction of autophagy in human SKOV3 cells transfected with GFP-LC3 assessed as increase in LC3 dot accumulation at 10 uM incubated for 48 hrs by TEM analysis", "assay_type": "functional, cell-based", "conditions": "in the assay text read “fluorescence microscopy” for “TEM analysis”", "method_in_brief": "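SK-OV-3 cells on glass coverslips infected with Ad-mCherry-GFP-LC3B for 24 h. Cells then treated at 10 µM for 48 h, fixed in 4% paraformaldehyde and examined by fluorescence microscopy.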"}, "[12]": {"test_system": "SK-OV-3", "test": "Induction of autophagy in human SKOV3 cells assessed as LC3-II protein expression at 10 uM incubated for 48 hrs by western blot analysis", "assay_type": "functional, cell-based", "method_in_brief": "(§2)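 SK-OV-3 cells in 6-well plates treated 48 h. Lysates separated by 8-15% SDS-PAGE and transferred to PVDF. Membranes blocked in 5% milk and probed overnight at 4 °C with LC3 or Beclin 1 antibodies. HRP secondary applied 1 h at room temperature; detection by ECL.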"}, "[13]": {"test_system": "SK-OV-3", "test": "Induction of autophagy in human SKOV3 cells assessed as increase in Beclin-1 protein level at 10 uM incubated for 48 hrs by western blot analysis", "assay_type": "functional, cell-based", "method_in_brief": "as §2"}, "[14]": {"test": "Toxicity in Balb/c nude mouse xenografted with human SKOV3 cells assessed as change in body weight at 25 mg/kg, po for 21 days and measured every third day", "assay_type": "organism-based", "conditions": "in vivo, 504 h, time 21 day", "method_in_brief": "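Female BALB/c nu/nu mice, 6-8 weeks old, kept under SPF conditions. Each received 5×10^6 SK-OV-3 cells s.c. At 80–120 mm3 tumour volume, mice were split into four groups (n=6). […] Caliper measurement every three days; volume = X × (Y2/2).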"}, "[15]": {"test_system": "SK-OV-3", "test": "Antitumor activity against human SKOV3 cells xenografted in Balb/c nude mouse assessed as increase in gamma-H2AX expression in tumor at 25 to 50 mg/kg, po for 21 days by immunohistochemistry analysis", "assay_type": "functional, organism-based", "conditions": "dose 25-50 mg/kg, time 21.0 day", "method_in_brief": "(§3)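 SK-OV-3 xenografts in female BALB/c nude mice were dosed orally at 25 or 50 mg/kg in 0.5% CMC-Na for 21 days. Tumours were then snap-frozen in liquid nitrogen or fixed in 10% neutral-buffered formalin. Analysis used western blotting, H&E and immunohistochemistry on paraffin sections (Ki67, γ-H2AX).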"}, "[16]": {"test": "Toxicity in Balb/c nude mouse xenografted with human SKOV3 cells assessed as histological changes in liver at 25 to 50 mg/kg, po for 21 days by H and E staining based microscopic analysis", "assay_type": "organism-based", "conditions": "in vivo, 504 h, dose 25-50 mg/kg, time 21 day", "method_in_brief": "as §3"}, "[17]": {"test": "MRT in Sprague-Dawley rat at 2 mg/kg, iv by LC/MS/MS analysis", "assay_type": "ADME, organism-based", "conditions": "in vivo", "method_in_brief": "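Male Sprague-Dawley rats, 4 per group, dosed once orally at 10 mg/kg or intravenously at 2 mg/kg. Blood taken from the saphenous vein for plasma. Drug levels measured by LC-MS-MS, with parameters derived by noncompartmental analysis.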"}, "[18]": {"test": "AUC (0 to infinity) in Sprague-Dawley rat at 10 mg/kg, po by LC/MS/MS analysis", "assay_type": "ADME, organism-based", "parameters": "time infinity, route oral, dose 10 mg/kg", "conditions": "in vivo"}, "[19]": {"test": "Acute toxicity in SPF Kunming mouse assessed as abnormality at 100 to 1000 mg/kg, po administered as single dose and measured upto 14 days post drug administration", "assay_type": "organism-based", "conditions": "in vivo, 336 h, dose 100-1000 mg/kg, time <=14 day", "method_in_brief": "(§4)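 Single oral dose groups at 0 (physiological saline blank, equal volume), 100, 500 and 1000 mg/kg. Mice housed with free access to water and food in stainless cages, 25 ± 1 °C, 12-h light/dark cycle. Survival, body weight and abnormalities recorded up to 14 days post-treatment.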"}, "[20]": {"test": "Acute toxicity in SPF Kunming mouse assessed as change in body weight at 100 to 1000 mg/kg, po administered as single dose and measured upto 14 days post drug administration", "assay_type": "organism-based", "conditions": "in vivo, 336 h, dose 100-1000 mg/kg, time <=14 day", "method_in_brief": "as §4"}, "[21]": {"test": "Subacute toxicity in SPF Kunming mouse assessed as change in heart at 1000 mg/kg, po administered for 14 days by H and E staining based microscopic analysis", "assay_type": "organism-based", "conditions": "in vivo, 336 h, time 14 day", "method_in_brief": "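Twenty SPF Kunming mice (18 - 22 g), half male and half female, randomised into 2 groups of 5 males + 5 females. Treated group dosed orally at 1000 mg/kg once daily for 14 days. Death, clinical signs and body weight monitored. After 14 days: isoflurane anaesthesia, decapitation, tissues collected for H&E histology.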"}, "[22]": {"molecular_target": "T1, Poly [ADP-ribose] polymerase 1", "test": "Inhibition of PARP-1 in human SKOV3 cells assessed as increase in gammaH2AX expression level by immunofluorescence analysis", "assay_type": "cell-based", "conditions": "SK-OV-3"}},
  "note": "Calls of active or inactive are those of the source. No cut-off for these calls is given here.",
  "data": [
    {"smiles": "COc1cc(/C=N/NC(N)=S)c(Br)c(Br)c1OC", "values": [
      {"measurement": "inhibition at 48 h, 20 µM", "setting": "[1]", "result": 89.9, "unit": "%"},
      {"measurement": "IC50", "setting": "[2]", "result": 13.3, "unit": "µM"},
      {"measurement": "inhibition", "setting": "[3]", "result": "Active"},
      {"measurement": "inhibition", "setting": "[4]", "result": "Active"},
      {"measurement": "inhibition", "setting": "[5]", "result": "Active"},
      {"measurement": "inhibition", "setting": "[6]", "result": "Active"},
      {"measurement": "Activity", "setting": "[7]", "result": "Active"},
      {"measurement": "Activity", "setting": "[8]", "result": "Dose-dependent effect"},
      {"measurement": "Activity", "setting": "[9]", "result": "Active"},
      {"measurement": "fold change (FC)", "setting": "[10]", "result": 1.76},
      {"measurement": "Activity", "setting": "[11]", "result": "Active"},
      {"measurement": "Activity", "setting": "[12]", "result": "Active"},
      {"measurement": "Activity", "setting": "[13]", "result": "Active"},
      {"measurement": "Activity", "setting": "[14]", "result": "Non-Toxic"},
      {"measurement": "Activity", "setting": "[15]", "result": "Active"},
      {"measurement": "Activity", "setting": "[16]", "result": "Non-Toxic"},
      {"measurement": "MRT", "setting": "[17]", "result": 1.14, "unit": "h"},
      {"measurement": "AUC", "setting": "[18]", "result": 0.0839, "unit": "µM·h"},
      {"measurement": "Activity", "setting": "[19]", "result": "Non-Toxic"},
      {"measurement": "Activity", "setting": "[20]", "result": "Non-Toxic"},
      {"measurement": "Activity", "setting": "[21]", "result": "Non-Toxic"},
      {"measurement": "inhibition", "setting": "[22]", "result": "Active"}
    ]}
  ]
}
